Laboratory results reported in ChEMBL document CHEMBL3227981, “Studies on biologically active nucleosides and nucleotides. 5. Synthesis and antitumor activity of some 2,2'-anhydro-1-(3',5'-di-O-acyl-beta-D-arabinofuranosyl)cytosine salts and 2,2'-anhydro-1-(3'-O-acyl-beta-D-arabinofuranoxyl)cytosine 5'-phosphates” (J Med Chem, 1979).

Experiments:
L1210 [1] = experiment: Antitumor activity against mouse L1210 cells allografted in BDF1 mouse assessed as increase of host life span at 100 mg/kg, po qd for 5 days; format: functional
How it was run: (§1)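 L1210 cells (1×10^5) were implanted ip in BDF1 mice. Oral dosing began 24 h later and ran once daily for 5 days, with compound in 0.9% saline containing 0.1% HCO-60 as solution or suspension. Six to ten mice per group. Percent ILS was (T/C − 1) × 100 on mean survival time, with a 30-day observation period.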

L1210 [2] = experiment: Antitumor activity against mouse L1210 cells allografted in BDF1 mouse assessed as increase of host life span at 100 mg/kg, ip qd for 5 days; format: functional; conditions: route intraperitoneal
How it was run: (§2)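 BDF1 mice were given 1×10^5 L1210 cells ip. Compound was dissolved or suspended in 0.9% NaCl with 0.1% HCO-60 and given ip daily for 5 days, starting 24 h after inoculation. Groups had 6–10 mice. ILS = (T/C − 1) × 100, from mean survival time of treated versus control mice, observed over 60 days.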

L1210 [3] = experiment: Antitumor activity against mouse L1210 cells allografted in BDF1 mouse assessed as increase of host life span at 25 mg/kg, ip qd for 5 days; format: functional; conditions: route intraperitoneal; how it was run: as §2
L1210 [4] = experiment: Antitumor activity against mouse L1210 cells allografted in BDF1 mouse assessed as increase of host life span at 200 mg/kg, po qd for 5 days; format: functional; how it was run: as §1
L1210 [5] = experiment: Antitumor activity against mouse L1210 cells allografted in BDF1 mouse assessed as increase of host life span at 6.25 mg/kg, ip qd for 5 days; format: functional; conditions: route intraperitoneal; how it was run: as §2
[6] = Toxicity in ip dosed ICR mouse up to 3 weeks; format: organism-based; conditions: in vivo
How it was run: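 Maximum tolerated dose was set from a single ip injection into three female ICR mice weighing 20–21 g, followed by 3 weeks of observation.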

| SMILES | Activity (L1210 [1]) [%] | Activity (L1210 [2]) [%] | Activity (L1210 [3]) [%] | Activity (L1210 [4]) [%] | Activity (L1210 [5]) [%] | MTD at 504 h [6] [mg/kg] |
| --- | --- | --- | --- | --- | --- | --- |
| CCCCSCCCCCCCCCCC(=O)OC[C@H]1O[C@@H]2[C@H](Oc3nc(=N)ccn32)[C@@H]1OC(=O)CCCCCCCCCCSCCCC.Cl | 4 | >624.3 | 164 | 13.3 | 26.7 | 500 |
| CCCC(=O)OCCCCCCCCCCC(=O)OC[C@H]1O[C@@H]2[C@H](Oc3nc(=N)ccn32)[C@@H]1OC(=O)CCCCCCCCCCOC(=O)CCC.Cl | 13.3 | 86.7 | 66.7 | 33.3 | 5.1 | 300 |
| Cc1ccc(C(=O)OC[C@H]2O[C@@H]3[C@H](Oc4nc(=N)ccn43)[C@@H]2OC(=O)c2ccc(C)cc2)cc1.Cl | 14.7 | 81.3 | 37.3 | 30.7 |  | 750 |
| CC(C)(C)c1ccc(C(=O)OC[C@H]2O[C@@H]3[C@H](Oc4nc(=N)ccn43)[C@@H]2OC(=O)c2ccc(C(C)(C)C)cc2)cc1.Cl | 22.7 | 116.7 | 84 | 26.7 | 26.7 | 300 |
| CCOc1ccc(C(=O)OC[C@H]2O[C@@H]3[C@H](Oc4nc(=N)ccn43)[C@@H]2OC(=O)c2ccc(OCC)cc2)cc1.Cl |  | 67.5 | 33.3 |  |  | 500 |
| CCCCCCCCOc1ccc(C(=O)OC[C@H]2O[C@@H]3[C@H](Oc4nc(=N)ccn43)[C@@H]2OC(=O)c2ccc(OCCCCCCCC)cc2)cc1.Cl |  | 12.8 |  |  |  | 300 |
| Cl.N=c1ccn2c(n1)O[C@@H]1[C@H](OC(=O)c3ccccc3Cl)[C@@H](COC(=O)c3ccccc3Cl)O[C@H]12 |  |  | 25.6 | 28.2 |  | < 300 |
| Cl.N=c1ccn2c(n1)O[C@@H]1[C@H](OC(=O)c3cccc(Cl)c3)[C@@H](COC(=O)c3cccc(Cl)c3)O[C@H]12 |  |  | 28.2 | 38.5 |  | < 300 |
| Cl.N=c1ccn2c(n1)O[C@@H]1[C@H](OC(=O)c3ccc(Cl)cc3)[C@@H](COC(=O)c3ccc(Cl)cc3)O[C@H]12 |  | 105.1 | 31.3 | 21.8 |  | 750 |
| Cl.N=c1ccn2c(n1)O[C@@H]1[C@H](OC(=O)c3ccc(F)cc3)[C@@H](COC(=O)c3ccc(F)cc3)O[C@H]12 |  | 47.4 | 10 | 38.5 |  | 500 |
| F[B-](F)(F)F.[NH2+]=c1ccn2c(n1)O[C@@H]1[C@H](OC(=O)c3cccc4ccccc34)[C@@H](COC(=O)c3cccc4ccccc34)O[C@H]12 |  | 82.1 | 35.5 |  |  | 500 |
| Cl.N=c1ccn2c(n1)O[C@@H]1[C@H](OC(=O)/C=C/c3ccco3)[C@@H](COC(=O)/C=C/c3ccco3)O[C@H]12 | 20 | 54.7 | 20 | 26.7 |  | 300 |
| CC(C)(C)C(=O)O[C@H]1[C@H]2Oc3nc(=N)ccn3[C@@H]2O[C@@H]1COC(=O)CCCCCCC(=O)OC[C@H]1O[C@@H]2[C@H](Oc3nc(=N)ccn32)[C@@H]1OC(=O)C(C)(C)C.Cl |  |  | 25 | 41 |  | < 300 |
| CC(=O)O[C@H]1[C@H]2Oc3nc(=N)ccn3[C@@H]2O[C@@H]1COP(=O)(O)O | 13.3 | 57.3 | 30.7 | 46.9 |  | > 1500 |
| CCCCC(=O)O[C@H]1[C@H]2Oc3nc(=N)ccn3[C@@H]2O[C@@H]1COP(=O)(O)O | 22.7 | 64.6 | 37 | 45.6 | 15.8 | 750 |
| CCCCCCCC(=O)O[C@H]1[C@H]2Oc3nc(=N)ccn3[C@@H]2O[C@@H]1COP(=O)(O)O |  | 76 | 50.7 | 50.7 | 6.3 | 500 |
| CCCCCCCCCCCCCCCC(=O)O[C@H]1[C@H]2Oc3nc(=N)ccn3[C@@H]2O[C@@H]1COP(=O)(O)O |  | >441.1 | 116.4 | 43 | 27.4 | 500 |
| Cl.N=c1ccn2c(n1)O[C@@H]1[C@H](O)[C@@H](CO)O[C@H]12 | 32.5 | 76.9 | 42.3 | 69.2 |  | 3000 |
